Source: PubChem BioAssay
Hits are enriched below; roughly 3% of the tested compounds scored in any of these assays.
SR-BI uptake up – enhances SR-BI lipid uptake from DiI-HDL. CHO ldlA[mSR-BI] cells, DiI-HDL uptake fluorescence, 3 h; 100 = double the neutral-control signal. activation, % at 12.5 µM. hit rate 0.096% among 320,000. AID 504775;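 active = mean replicate activation of at least 60% and every replicate at or above 60%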
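material = CHO ldlA[mSR-BI] cells | medium = Ham's F12 with 0.5% BSA, HEPES 25 mM, pH 7.4 | reagent = fluorescent DiI-HDL, 10 µg/mL final | compound dosing = single-point compound dose | incubation = 3 h, 37 °C | measured by = bottom-read fluorescence, 550/595 nm | measure = HDL uptake via cellular fluorescence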
ANO1 block – mouse TMEM16A channel inhibition, primary screen; Q8BHY3; HEK293 TMEM16A/YFP iodide influx fluorescence, ionomycin; normalized B-score (activity score, 25-100; higher = stronger inhibition) at 10 µM; hit rate 1.2% among 310,000;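 active = ratio plate-corrected score three or more library SD toward inhibition, starting fluorescence score within five deviations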;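 also: score derived from kinetic fluorescence span divided by baseline fluorescence per well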
FID counter – counter-screen for HCV NS3 helicase inhibitors: DNA intercalator displacement | hit rate 0.17% among 290,000 | inhibition, % at 7.9 µM | DNA fluorescent intercalator displacement, fluorescence; in the data active = inhibition above about 37%;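 also: higher means more ethidium bromide displaced from hairpin DNA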
Kir21 block – blocks the mouse Kir2.1 inward-rectifier potassium channel; P35561; hit rate 0.85% among 310,000; B-score at 10 µM; HEK293-Kir2.1, FluxOR thallium flux fluorescence; stronger effect = lower value;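 active = fluorescence ratio B-score at or below minus 3 SD of library scores, with starting-brightness B-score within 2 SD, cut at about -4.2 in these data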;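 also: channel flux triggered by added potassium and thallium sulfate stimulus; B-score of peak minus minimum fluorescence over baseline after thallium stimulus; more negative B-score means stronger Kir2.1 block with less thallium influx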
Target sequence (P35561 whole entry, looked up): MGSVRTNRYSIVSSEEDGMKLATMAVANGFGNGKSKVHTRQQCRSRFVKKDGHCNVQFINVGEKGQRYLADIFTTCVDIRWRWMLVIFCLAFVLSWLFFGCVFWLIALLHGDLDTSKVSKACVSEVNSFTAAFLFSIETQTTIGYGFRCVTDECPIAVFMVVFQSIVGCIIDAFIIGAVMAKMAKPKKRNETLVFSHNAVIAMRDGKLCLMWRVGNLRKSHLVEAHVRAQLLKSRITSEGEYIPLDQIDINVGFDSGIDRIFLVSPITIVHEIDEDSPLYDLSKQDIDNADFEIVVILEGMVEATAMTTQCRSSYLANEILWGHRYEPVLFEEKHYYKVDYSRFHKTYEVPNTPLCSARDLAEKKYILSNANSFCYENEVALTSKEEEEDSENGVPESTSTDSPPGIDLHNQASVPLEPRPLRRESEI
TMEM16A act – activators or potentiators of mouse TMEM16A chloride channel; AID 623877; Q8BHY3; HEK293 TMEM16A/YFP-H148Q/I152L, iodide quench fluorescence; stronger effect = lower value; hit rate 0.3% among 340,000; B-score at 10 µM;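 active = fluorescence-ratio B-score plate-corrected deviation score at least 3 library SD below zero, with starting fluorescence score within 5 deviations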;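 also: channel opened by trigger with iodide after compound preincubation; score built on the fluorescence ratio of max minus min over baseline; more negative score means more quench and so TMEM16A activation or potentiation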
SR-BI HDL uptake – blocks mouse SR-BI lipid uptake from DiI-HDL | ldlA[mSR-BI] CHO cells, DiI-HDL uptake fluorescence, 3 h | inhibition, % at 12.5 µM | hit rate 0.96% among 320,000;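 active = mean replicate inhibition of at least 70% and a set share of replicates each scoring 70 or more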
Of the large screens only hits and unclear results are named; the others gave an inactive call.

COc1ccc(-c2c(-c3cc(OC)cc(OC)c3)n(C)c3ccc(-c4ccc5cc[nH]c5c4)cc23)cc1	SR-BI HDL uptake 85.1 (no result: ANO1 block, FID counter, Kir21 block)
COc1ccc(/C=N/NC(=O)c2cccc(NC(=O)c3ccccc3Cl)c2)c(OC)c1	SR-BI HDL uptake 76.6
c1ccc(-c2csc(N3CCOCC3)n2)cc1	none
CCCC(=O)Nc1ccc(C(=O)Nc2cccc(OC)c2)cc1	SR-BI HDL uptake 74
COc1ccc(NC(=O)c2cc(-c3ccccc3)nc3c2c(C)nn3-c2ccccc2)c(OC)c1	SR-BI HDL uptake 88
COc1ccc(OC)c(NC(=O)c2cc(S(=O)(=O)NCc3ccco3)ccc2F)c1	SR-BI HDL uptake 83
CC(=O)c1cccc(N=Nc2c(C)[nH]c3ccccc23)c1	none
Cc1cccc2nc(C(=O)Nc3cccc(C(=O)NC4CC4)c3)cn12	none (no result: ANO1 block, FID counter, Kir21 block)
Clc1ccc(Nc2ncn[nH]2)c(Cl)c1	none
COc1ccc(CCNC(=O)c2ccc(N3CCCCS3(=O)=O)cc2)cc1OC	SR-BI HDL uptake 79
CCCn1c(N)c(C(=O)CN(C)CC(=O)Nc2ccc(F)cc2)c(=O)[nH]c1=O	none (no result: ANO1 block, FID counter, Kir21 block)
NC(=O)C1CCCN(C(=O)c2ccc(S(=O)(=O)N3CCCCCC3)cc2)C1 (configuration not stated)	TMEM16A act -13 (no result: ANO1 block, FID counter, Kir21 block)
Cc1ccc(C(C)C)c(OCCCN2CCc3ccccc3C2)c1	Kir21 block -9
COc1ccc(N2CCN(C(=O)c3cc4c(s3)CCCCC4)CC2)cc1	none (no result: ANO1 block, FID counter, Kir21 block)
CCCNc1nc2c(c(=O)[nH]c(=O)n2C)n1Cc1cccc(Br)c1	TMEM16A act -5.84
Cc1ccc(C(C)C)c(OCCCN(C)Cc2ccccc2)c1	Kir21 block -11
Cc1ccc(OCCCCN(C)Cc2ccccc2)c(Br)c1	Kir21 block -13
Cc1cc2ccc3ccccc3c2cc1CN(C)C	Kir21 block -13
CC(C)N=c1scc(-c2ccco2)n1/N=C/c1ccc(O)c(O)c1	ANO1 block 100 (no result: Kir21 block)
O=C1C[C@@H]2c3c(cccc3CN1Cc1ccc(Cl)cc1)C[C@@H](O)[C@H]2O	none (no result: ANO1 block, FID counter, Kir21 block)
O=C(Nc1ccccc1N1CCN(C(=O)c2ccccc2)CC1)c1ccc(Br)o1	none
COc1ccc(Br)cc1CN(C)CC(=O)NCCc1ccccc1	Kir21 block -5.54
COc1ccccc1CNC(=O)COC(=O)c1ccc(C)c(S(=O)(=O)N2CCCCC2)c1	none
COc1ccc(N(CCCN2C(=O)c3cccc4cccc(c34)C2=O)C(=O)c2cccc(OC)c2)cc1	none
CCOC(=O)N1CCC(NC(=O)c2ccc3c(c2)N(C)C(=O)/C(=C/c2cccc(OC)c2)S3)CC1	SR-BI HDL uptake 75
CC1CCN(S(=O)(=O)c2ccc3c(c2)N(CC(=O)NCCCN2C(C)CCCC2C)C(=O)CO3)CC1 (configuration not stated)	none
CCOc1cc(/C=C(\C#N)C(=O)Nc2cccc(C(=O)O)c2)ccc1OCc1ccccc1Cl	ANO1 block 100
C/C(=N\NC(=O)CN1CCN(S(=O)(=O)c2ccc(C)cc2)CC1)c1ccc(O)cc1	none
Cc1ccc(NC(=O)Cn2c(=O)c3cccn3c3ccccc32)cc1	none
COc1ccccc1CNCC(O)Cn1c2ccccc2c2ccccc21 (configuration not stated)	Kir21 block -13
O=C(C1CCN(S(=O)(=O)c2ccccc2F)CC1)N1CCCC1	none (no result: ANO1 block, FID counter, Kir21 block)
CC(NCC(O)c1ccc([N+](=O)[O-])cc1)C12CC3CC(CC(C3)C1)C2 (configuration not stated)	FID counter 38
CNC(=O)c1ccc(CN(C)CC(=O)Nc2ccccc2C(=O)NC2CC2)cc1	none (no result: ANO1 block, FID counter, Kir21 block)
COc1ccc(C(=O)c2c(C)c3ccccc3n2CC(O)CNC(C)C)cc1 (configuration not stated)	FID counter 37
O=C(CCN1CCN(c2ccccc2F)CC1)Nc1cccc(F)c1	none
Fc1ccc(-c2nc(-c3cccs3)no2)cc1	none (no result: SR-BI uptake up, SR-BI HDL uptake)
Cc1sc2nc(SCC(=O)N(C)c3ccccc3)n(C)c(=O)c2c1C	none
Cc1occc1C(=O)N/N=C/c1c(O)ccc2ccccc12	SR-BI HDL uptake 114.0
CCOc1cc(NC(=O)c2ccccn2)c(OCC)cc1NC(=O)c1cccc(C)c1	SR-BI HDL uptake 70.7
O=C(Nc1ccccc1N1CCOCC1)c1cc(=O)[nH]c2ccccc12	none (no result: ANO1 block, FID counter, Kir21 block)
Cc1ccc(C(C)C)c(OCC(O)CN(C)Cc2ccccc2)c1 (configuration not stated)	Kir21 block -9.7
CCc1c(C(=O)Nc2cc(C)cc(C)c2)[nH]c(C)c1C(C)=O	SR-BI HDL uptake 76.6
Cc1ccc(-c2noc(CN(C(=O)Cc3ccccc3)C(C)C)n2)cc1	none
COc1cc(OC)cc(-c2c(-c3ccc(F)cc3)c3cc(-c4ccc(OC)nc4)ccc3n2C)c1	none (no result: ANO1 block, FID counter, Kir21 block)
CCCN(CCC)C(=O)Cc1coc2ccc3ccccc3c12	Kir21 block -4.5 (no result: TMEM16A act)
CC(C)(C)c1ccc(/C=N/OCC(=O)NCc2ccc(F)cc2)cc1	none
CCN1CCN(c2cc(C)c3cc(NC(=S)NCCN(C)C)ccc3n2)CC1	FID counter 49
O=C(Nc1ccc(N2CCCC2)cc1)c1ccc2ccccc2c1	SR-BI HDL uptake 88.5
COc1ccc(OC)c(C(=O)COC(=O)COc2ccccc2)c1	none (no result: ANO1 block, FID counter, Kir21 block)
CN(C)CCCN(C(=O)c1ccc(S(=O)(=O)N2CCOCC2)cc1)c1nc2ccc(F)cc2s1	none
CCN(CC)CCNC(=O)CCc1c(C)nc2c(c(C)nn2-c2ccc(C)cc2)c1C	Kir21 block -4.5
Cc1[nH][nH]c(=O)c1C(c1ccc(-c2cccc(Cl)c2)o1)c1c(C)[nH][nH]c1=O	Kir21 block -6.6
